# Measured values reported in ChEMBL document CHEMBL3286264, “Discovery of novel and selective SIRT6 inhibitors” (J Med Chem, 2014).
# Activity calls are given as the source filed them. No cut-off for these calls is given here.
# Legend:
# [1] = target: T1, NAD-dependent protein deacylase sirtuin-6 (Homo sapiens, UniProt Q8N6T7); assay: Inhibition of SIRT6 (unknown origin) at 200 uM by fluorescence-based assay
# [2] = system: BXPC-3; assay: Increase in GLUT1 expression in human BxPC3 cells at 200 uM after 6 hrs by Western blotting analysis; assay type: functional, cell-based
# Procedure, shortened: (§1)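 BxPC-3 cells plated 4 × 10^5 per well and allowed to adhere 24 h. Treated either 24 h at the stated concentrations or for a time course at 200 μM. Lysed in Tris-HCl pH 7.5/NaCl/NP40 buffer. 30 μg protein run on 15% SDS-PAGE and transferred to PVDF. GLUT-1 and γ-tubulin detected by immunoblotting with ECL.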
# [3] = species on record: Homo sapiens; assay: Selectivity ratio of IC50 for SIRT1 (unknown origin) to IC50 for SIRT6 (unknown origin)
# Procedure, shortened: (§2)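 Deacetylase activity measured with commercial fluorescence-based SIRT1, SIRT2 or SIRT6 kits per manufacturer's instructions. Compounds from 50 mM DMSO stocks, tested from 8 μM to 5 mM. IC50 derived by logarithmic nonlinear regression. Three independent determinations per compound.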
# [4] = target: T1, NAD-dependent protein deacylase sirtuin-6; assay: Inhibition of SIRT6 in human BxPC3 cells assessed as increase in H3K9 acetylation at 100 uM after 18 hrs by immunoblot analysis; assay type: cell-based; details: BXPC-3
# Procedure, shortened: (§3)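 BxPC-3 cells plated 4 × 10^5 per well, adhered 24 h, then given 100 μM compound or matching DMSO (final DMSO 2–6‰) for varying times. Lysates (30 μg) resolved on 15% SDS-PAGE and immunoblotted for acetyl-H3K9 and total H3 with ECL. Acetyl-H3K9 normalized to total H3 and expressed as % versus vehicle-treated cells.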
# [5] = system: BXPC-3; assay: Increase in [14C]-2-deoxy-D-glucose uptake in human BxPC3 cells at 200 uM after 18 hrs by scintillation counting analysis relative to control; assay type: functional
# Procedure, shortened: (§4)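 Human BxPC-3 or rat L6 cells (6 × 10^5/well) treated in triplicate for 18 h with 200 μM (final) compound in complete medium. Uptake measured with 0.5 mM 2-deoxy-D-glucose/[14C]-2-deoxy-D-glucose (0.5 μCi/well) in KRH buffer for 5 min at 37 °C. Cells lysed in 0.1% SDS for scintillation counting. Uptake in presence of cytochalasin B plus phloretin subtracted. Expressed relative to untreated.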
# [6] = species on record: Homo sapiens; assay: Selectivity ratio of IC50 for SIRT2 (unknown origin) to IC50 for SIRT6 (unknown origin); procedure, shortened: as §2
# [7] = target: T1, NAD-dependent protein deacylase sirtuin-6; assay: Inhibition of SIRT6 (unknown origin); procedure, shortened: as §2
# [8] = system: BXPC-3; assay: Inhibition of PMA-induced TNF-alpha secretion in human BxPC3 cells at 100 uM incubated for overnight prior to stimulation of PMA for 24 hrs by ELISA; assay type: functional; details: BXPC-3, 24 h
# Procedure, shortened: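 BxPC-3 cells (3 × 10^5/well) allowed to adhere 24 h, then incubated overnight with 100 μM compound or vehicle. Stimulated 24 h with 25 ng/mL PMA. TNF-α in supernatants measured by DuoSet ELISA. Expressed as % inhibition.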
# [9] = target: T1, NAD-dependent protein deacylase sirtuin-6; assay: Inhibition of SIRT6 in human BxPC3 cells assessed as increase in H3K9 acetylation at 100 uM after >18 hrs by immunoblot analysis; assay type: cell-based; details: BXPC-3; procedure, shortened: as §3
# [10] = target: T2, NAD-dependent protein deacetylase sirtuin-1 (Homo sapiens, UniProt Q96EB6); assay: Inhibition of SIRT1 (unknown origin); procedure, shortened: as §2
# T2 sequence (Q96EB6 whole entry): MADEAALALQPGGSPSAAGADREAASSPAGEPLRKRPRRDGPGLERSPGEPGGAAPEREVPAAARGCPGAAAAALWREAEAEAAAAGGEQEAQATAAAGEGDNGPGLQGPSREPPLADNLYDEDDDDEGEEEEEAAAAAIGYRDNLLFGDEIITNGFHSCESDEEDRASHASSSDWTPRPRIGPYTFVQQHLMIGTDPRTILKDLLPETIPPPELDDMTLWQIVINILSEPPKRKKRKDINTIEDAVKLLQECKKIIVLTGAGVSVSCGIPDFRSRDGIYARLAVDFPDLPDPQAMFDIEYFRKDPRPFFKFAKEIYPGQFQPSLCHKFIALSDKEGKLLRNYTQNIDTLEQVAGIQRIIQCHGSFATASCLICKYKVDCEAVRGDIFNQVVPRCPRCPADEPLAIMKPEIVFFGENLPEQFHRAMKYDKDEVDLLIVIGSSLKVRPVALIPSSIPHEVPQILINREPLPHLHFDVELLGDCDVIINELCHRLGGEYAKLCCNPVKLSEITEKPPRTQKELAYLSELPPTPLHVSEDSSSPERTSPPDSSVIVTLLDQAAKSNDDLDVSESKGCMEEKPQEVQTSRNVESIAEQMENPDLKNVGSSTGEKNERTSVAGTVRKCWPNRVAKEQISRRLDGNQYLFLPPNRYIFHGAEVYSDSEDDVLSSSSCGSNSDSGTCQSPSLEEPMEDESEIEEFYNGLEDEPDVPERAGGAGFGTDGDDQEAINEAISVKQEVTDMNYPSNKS
# [11] = target: T3, NAD-dependent protein deacetylase sirtuin-2 (Homo sapiens, UniProt Q8IXJ6); assay: Inhibition of SIRT2 (unknown origin); procedure, shortened: as §2
# T3 sequence (Q8IXJ6 whole entry): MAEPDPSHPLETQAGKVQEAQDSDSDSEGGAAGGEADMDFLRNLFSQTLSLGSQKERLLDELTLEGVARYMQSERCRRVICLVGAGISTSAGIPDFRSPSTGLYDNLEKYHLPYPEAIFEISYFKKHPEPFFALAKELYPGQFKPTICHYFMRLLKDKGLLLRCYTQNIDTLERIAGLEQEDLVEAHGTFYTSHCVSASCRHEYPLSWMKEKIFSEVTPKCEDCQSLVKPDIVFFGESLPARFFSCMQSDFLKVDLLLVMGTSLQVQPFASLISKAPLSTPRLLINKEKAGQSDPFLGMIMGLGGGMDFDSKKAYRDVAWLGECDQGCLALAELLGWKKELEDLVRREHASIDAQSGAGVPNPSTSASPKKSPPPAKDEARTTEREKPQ
# [12] = system: L6; assay: Increase in [14C]-2-deoxy-D-glucose uptake in rat L6 cells at 200 uM after 18 hrs by scintillation counting analysis relative to control; assay type: functional; procedure, shortened: as §4
# [13] = system: BXPC-3; assay: Increase in GLUT1 expression in human BxPC3 cells at 12.5 to 200 uM after 24 hrs by Western blotting analysis; assay type: functional, cell-based; procedure, shortened: as §1
# [14] = system: BXPC-3; assay: Increase in GLUT1 expression in human BxPC3 cell surface at 100 uM after 24 hrs by flow cytometry; assay type: functional, cell-based
# Procedure, shortened: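 BxPC-3 cells plated 4 × 10^5 per well, allowed to adhere 24 h, then exposed 24 h to 100 μM compound or DMSO vehicle. Cells trypsinized, fixed 10 min in 100% methanol at −20 °C, stained with anti-GLUT-1 antibody then anti-mouse IgG2a (each 30 min, 4 °C). Analysed by flow cytometry, 10.000 events/sample.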
# T1 sequence (Q8N6T7 whole entry): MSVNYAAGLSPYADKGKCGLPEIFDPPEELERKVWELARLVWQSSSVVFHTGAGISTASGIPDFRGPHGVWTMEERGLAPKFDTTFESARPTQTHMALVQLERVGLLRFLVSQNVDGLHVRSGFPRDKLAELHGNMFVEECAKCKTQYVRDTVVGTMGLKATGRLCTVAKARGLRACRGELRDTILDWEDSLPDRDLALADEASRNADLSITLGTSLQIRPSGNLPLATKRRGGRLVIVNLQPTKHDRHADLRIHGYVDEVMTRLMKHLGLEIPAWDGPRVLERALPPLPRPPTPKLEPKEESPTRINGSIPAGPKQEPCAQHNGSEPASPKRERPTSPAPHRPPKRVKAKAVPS
structure (smiles),measurement,setting,value
COc1ccc(OCC(O)Cn2c(NCCc3ccccc3)nc3c2c(=O)[nH]c(=O)n3C)cc1 (stereo unspecified),inhibition,[1],inactive
O=C(CSCc1ccc(Cl)c(Cl)c1)Nc1cnc(O)nc1O,inhibition,[1],inactive
CCOc1ccc(NC2SC(=O)NC2=O)cc1 (stereo unspecified),inhibition,[1],inactive
O=C(Nc1ccc(NS(=O)(=O)c2ccc(Oc3ccc([N+](=O)[O-])cc3)cc2)cc1)c1ccccc1,inhibition,[1],inactive
O=C(CSc1nc[nH]n1)CSc1nc[nH]n1,inhibition,[1],inactive
Cc1nc(=O)c2c([nH]1)CC1CCC(C2)N1Cc1ccc2c(c1)CC(C)O2 (stereo unspecified),inhibition,[1],inactive
CC1(CCC(=O)O)NC(=O)NC1=O (stereo unspecified),inhibition,[1],inactive
N=C(Nc1ccccc1)SC1CC(=O)N(c2ccc(C(=O)O)cc2)C1=O (racemic),inhibition,[1],66%
same,Activity,[2],Active
same,Ratio IC50,[3],19.1
same,inhibition,[4],Active
same,fold change (FC),[5],3.09
same,Ratio IC50,[6],9.63
same,IC50,[7],181 µM
same,inhibition at 100 µM,[8],53%
same,inhibition,[9],inactive
same,IC50,[10],3470 µM
same,IC50,[11],1740 µM
same,fold change (FC),[12],1.55
O=c1cc(-c2ccccc2)[nH]c(=O)[nH]1,inhibition,[1],inactive
O=c1[nH]c(=O)c2cc(S(=O)(=O)Nc3ccc(Oc4cccnc4)cc3)ccc2[nH]1,inhibition,[1],100%
same,Activity,[13],Active
same,Activity,[14],Active
same,Ratio IC50,[3],2.96
same,inhibition,[4],Active
same,fold change (FC),[5],1.3
same,Ratio IC50,[6],1.07
same,IC50,[7],106 µM
same,inhibition at 100 µM,[8],73%
same,inhibition,[9],inactive
same,IC50,[10],314 µM
same,IC50,[11],114 µM
same,fold change (FC),[12],1.98
O=C(NCc1nc(-c2cccnc2)n[nH]1)c1cnccn1,inhibition,[1],12%
same,Ratio IC50,[3],1.1
same,Ratio IC50,[6],1.71
same,IC50,[7],1340 µM
same,IC50,[10],1470 µM
same,IC50,[11],2290 µM
O=C1NC(=O)C2(CCCCCC2)N1,inhibition,[1],inactive
O=C(Nc1ccc(O)c(C(=O)O)c1)c1cccc(NC(=O)c2ccco2)c1,Activity,[13],Active
same,Activity,[14],Active
same,Ratio IC50,[3],17.7
same,fold change (FC),[5],1.11
same,Ratio IC50,[6],8.44
same,IC50,[7],89 µM
same,inhibition at 100 µM,[8],50%
same,IC50,[10],1580 µM
same,IC50,[11],751 µM
same,fold change (FC),[12],1.2
NC(=O)c1ccc[n+](CCCCCC[n+]2cccc(C(N)=O)c2)c1,inhibition,[1],inactive
